Results as given in ChEMBL document CHEMBL5356993, “Novel pyrazolo[3,4-d]pyrimidine derivatives: design, synthesis, anticancer evaluation, VEGFR-2 inhibition, and antiangiogenic activity” (RSC Med Chem, 2023).

Key:
Format in all cases: functional
Details in all cases: read-out: GI
SF-268 = test: Antiproliferative activity against human SF-268 cells assessed as cell growth inhibition at 10 uM incubated for 48 hrs by SRB assay relative to control
SN12C = test: Antiproliferative activity against human SN12C cells assessed as cell growth inhibition at 10 uM incubated for 48 hrs by SRB assay relative to control
DU-145 = test: Antiproliferative activity against human DU-145 cells assessed as cell growth inhibition at 10 uM incubated for 48 hrs by SRB assay relative to control
HCT-15 = test: Antiproliferative activity against human HCT-15 cells assessed as cell growth inhibition at 10 uM incubated for 48 hrs by SRB assay relative to control
NCI-H460 = test: Antiproliferative activity against human NCI-H460 cells assessed as cell growth inhibition at 10 uM incubated for 48 hrs by SRB assay relative to control
SK-MEL-2 = test: Antiproliferative activity against human SK-MEL-2 cells assessed as cell growth inhibition at 10 uM incubated for 48 hrs by SRB assay relative to control
How it was run: (§1)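 Cells plated in 96-well plates at […] cells/well and preincubated 24 h at 37 °C, 5% CO2. Time-zero plates were TCA-fixed. Compound was diluted in medium with 50 µg/mL gentamicin and cells exposed for 48 h. Adherent cells fixed with 10% final TCA; suspension cells with 16% final TCA. Plates stained with 0.4% SRB in 1% acetic acid, dye solubilized in 10 mM Trizma, absorbance read at 515 nm. Percent growth calculated against time-zero and control.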

NCI/ADR-RES = test: Antiproliferative activity against human NCI-ADR-RES cells assessed as cell growth inhibition at 10 uM incubated for 48 hrs by SRB assay relative to control
OVCAR-3 = test: Antiproliferative activity against human OVCAR-3 cells assessed as cell growth inhibition at 10 uM incubated for 48 hrs by SRB assay relative to control; how it was run: as §1
RXF 393 = test: Antiproliferative activity against human RXF 393 cells assessed as cell growth inhibition at 10 uM incubated for 48 hrs by SRB assay relative to control; how it was run: as §1
BT-549 = test: Antiproliferative activity against human BT-549 cells assessed as cell growth inhibition at 10 uM incubated for 48 hrs by SRB assay relative to control
TK-10 = test: Antiproliferative activity against human TK-10 cells assessed as cell growth inhibition at 10 uM incubated for 48 hrs by SRB assay relative to control
How it was run: (§2)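 Cells pre-incubated 24 h at 37°C, 5% CO2, then exposed to compound (DMSO stock diluted in medium with 50 µg/mL gentamicin) for 48 h. Adherent cells fixed with cold TCA (final 10%, 60 min, 4°C); suspension cells fixed with 16% TCA final. Stained with 0.4% SRB in 1% acetic acid for 10 min, dye solubilized in 10 mM Trizma base, absorbance read at 515 nm. Growth calculated against time-zero and untreated control plates.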

HOP-62 = test: Antiproliferative activity against human HOP-62 cells assessed as cell growth inhibition at 10 uM incubated for 48 hrs by SRB assay relative to control
A498 = test: Antiproliferative activity against human A498 cells assessed as cell growth inhibition at 10 uM incubated for 48 hrs by SRB assay relative to control; how it was run: as §1
SF-295 = test: Antiproliferative activity against human SF-295 cells assessed as cell growth inhibition at 10 uM incubated for 48 hrs by SRB assay relative to control; how it was run: as §1
MDA-MB-435 = test: Antiproliferative activity against human MDA-MB-435 cells assessed as cell growth inhibition at 10 uM incubated for 48 hrs by SRB assay relative to control
CCRF-CEM = test: Antiproliferative activity against human CCRF-CEM cells assessed as cell growth inhibition at 10 uM incubated for 48 hrs by SRB assay relative to control; how it was run: as §1
786-0 = test: Antiproliferative activity against human 786-0 cells assessed as cell growth inhibition at 10 uM incubated for 48 hrs by SRB assay relative to control
SNB-75 = test: Antiproliferative activity against human SNB-75 cells assessed as cell growth inhibition at 10 uM incubated for 48 hrs by SRB assay relative to control; how it was run: as §2
PC-3 = test: Antiproliferative activity against human PC-3 cells assessed as cell growth inhibition at 10 uM incubated for 48 hrs by SRB assay relative to control
NCI-H522 = test: Antiproliferative activity against human NCI-H522 cells assessed as cell growth inhibition at 10 uM incubated for 48 hrs by SRB assay relative to control; how it was run: as §1
LOX IMVI = test: Antiproliferative activity against human LOX IMVI cells assessed as cell growth inhibition at 10 uM incubated for 48 hrs by SRB assay relative to control
CAKI-1 = test: Antiproliferative activity against human CAKI-1 cells assessed as cell growth inhibition at 10 uM incubated for 48 hrs by SRB assay relative to control
Hs-578T = test: Antiproliferative activity against human Hs-578T cells assessed as cell growth inhibition at 10 uM incubated for 48 hrs by SRB assay relative to control; how it was run: as §1
HT-29 = test: Antiproliferative activity against human HT-29 cells assessed as cell growth inhibition at 10 uM incubated for 48 hrs by SRB assay relative to control; how it was run: as §1
M14 = test: Antiproliferative activity against human M14 cells assessed as cell growth inhibition at 10 uM incubated for 48 hrs by SRB assay relative to control; how it was run: as §1
HOP-92 = test: Antiproliferative activity against human HOP-92 cells assessed as cell growth inhibition at 10 uM incubated for 48 hrs by SRB assay relative to control; how it was run: as §1
NCI-H322M = test: Antiproliferative activity against human NCI-H322M cells assessed as cell growth inhibition at 10 uM incubated for 48 hrs by SRB assay relative to control
UACC-257 = test: Antiproliferative activity against human UACC-257 cells assessed as cell growth inhibition at 10 uM incubated for 48 hrs by SRB assay relative to control; how it was run: as §2
SF-539 = test: Antiproliferative activity against human SF-539 cells assessed as cell growth inhibition at 10 uM incubated for 48 hrs by SRB assay relative to control; how it was run: as §1
HCC 2998 = test: Antiproliferative activity against human HCC 2998 cells assessed as cell growth inhibition at 10 uM incubated for 48 hrs by SRB assay relative to control
MCF7 = test: Antiproliferative activity against human MCF7 cells assessed as cell growth inhibition at 10 uM incubated for 48 hrs by SRB assay relative to control
RPMI-8226 = test: Antiproliferative activity against human RPMI-8226 cells assessed as cell growth inhibition at 10 uM incubated for 48 hrs by SRB assay relative to control
NCI-H226 = test: Antiproliferative activity against human NCI-H226 cells assessed as cell growth inhibition at 10 uM incubated for 48 hrs by SRB assay relative to control; how it was run: as §1
OVCAR-5 = test: Antiproliferative activity against human OVCAR-5 cells assessed as cell growth inhibition at 10 uM incubated for 48 hrs by SRB assay relative to control; how it was run: as §1

SMILES | inhibition of growth at 10 µM (SF-268) [%] | inhibition of growth at 10 µM (SN12C) [%] | inhibition of growth at 10 µM (DU-145) [%] | inhibition of growth at 10 µM (HCT-15) [%] | inhibition of growth at 10 µM (NCI-H460) [%] | inhibition of growth at 10 µM (SK-MEL-2) [%] | inhibition of growth at 10 µM (NCI/ADR-RES) [%] | inhibition of growth at 10 µM (OVCAR-3) [%] | inhibition of growth at 10 µM (RXF 393) [%] | inhibition of growth at 10 µM (BT-549) [%] | inhibition of growth at 10 µM (TK-10) [%] | inhibition of growth at 10 µM (HOP-62) [%] | inhibition of growth at 10 µM (A498) [%] | inhibition of growth at 10 µM (SF-295) [%] | inhibition of growth at 10 µM (MDA-MB-435) [%] | inhibition of growth at 10 µM (CCRF-CEM) [%] | inhibition of growth at 10 µM (786-0) [%] | inhibition of growth at 10 µM (SNB-75) [%] | inhibition of growth at 10 µM (PC-3) [%] | inhibition of growth at 10 µM (NCI-H522) [%] | other results
COc1ccc(/C=C/C(=O)c2ccc(-n3c(C)nc4c(cnn4-c4ccccc4)c3=O)cc2)cc1 | < 15 | 18.4 | 16.8 | 46.5 | < 15 | 29.4 | 37.6 | 39 | 15.6 | 55 | < 15 | 19.5 | < 15 | 34.5 | 88.8 | 53.6 | 15.4 | < 15 | 34.9 | 42.6 | inhibition of growth at 10 µM (LOX IMVI): 56%; inhibition of growth at 10 µM (CAKI-1): 25%; inhibition of growth at 10 µM (Hs-578T): < 15%; inhibition of growth at 10 µM (HT-29): 28.5%; inhibition of growth at 10 µM (M14): 46.9%; inhibition of growth at 10 µM (HOP-92): < 15%; inhibition of growth at 10 µM (NCI-H322M): < 15%; inhibition of growth at 10 µM (UACC-257): 25.4%; inhibition of growth at 10 µM (SF-539): 22.4%; inhibition of growth at 10 µM (HCC 2998): < 15%; inhibition of growth at 10 µM (MCF7): 91.7%; inhibition of growth at 10 µM (RPMI-8226): > 100%; inhibition of growth at 10 µM (NCI-H226): 29.4%; inhibition of growth at 10 µM (OVCAR-5): < 15%
Cc1nc2c(cnn2-c2ccccc2)c(=O)n1-c1ccc(NC(=O)c2ccccc2)cc1 | 21.5 | 24.3 | 18.6 | 20.2 | 27.9 | < 15 | 30.4 | 16.8 | 18.9 | 39.1 | 18.6 | 37.9 | < 15 | 46.5 | 27.2 | 49.5 | 20.4 | 43.2 | 29.5 | 20.7 | inhibition of growth at 10 µM (LOX IMVI): 26.8%; inhibition of growth at 10 µM (CAKI-1): 33.4%; inhibition of growth at 10 µM (Hs-578T): 28.9%; inhibition of growth at 10 µM (HT-29): 25.2%; inhibition of growth at 10 µM (M14): 23.6%; inhibition of growth at 10 µM (HOP-92): 29.2%; inhibition of growth at 10 µM (NCI-H322M): < 15%; inhibition of growth at 10 µM (UACC-257): 46.9%; inhibition of growth at 10 µM (SF-539): 19.8%; inhibition of growth at 10 µM (HCC 2998): < 15%; inhibition of growth at 10 µM (MCF7): 47.1%; inhibition of growth at 10 µM (RPMI-8226): 43.6%; inhibition of growth at 10 µM (NCI-H226): 44.7%; inhibition of growth at 10 µM (OVCAR-5): < 15%
